According to ChEMBL document CHEMBL3097989, “Antimicrobial activity of de novo designed cationic peptides against multi-resistant clinical isolates” (Eur J Med Chem, 2014):
Where a SMILES comes first, the peptide text is derived from it.

How the values were obtained:
Format in all cases: functional
Klebsiella pneumoniae [1] = assay: Antibacterial activity against Klebsiella pneumoniae M9170 clinical isolate expressing blaOXA-GIII gene by microdilution test
Outline: (§1)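 MIC by standard broth microdilution following CLSI recommendations, in Mueller Hinton broth supplemented with Ca²⁺ (20-25mg/L) and Mg²⁺ (10-12.5mg/L); peptides tested against a panel of multi-resistant clinical isolates plus ATCC reference strains.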

Klebsiella pneumoniae [2] = assay: Antibacterial activity against Klebsiella pneumoniae M9140 clinical isolate expressing blaCIT gene by microdilution test; outline: as §1
Acinetobacter sp. [3] = assay: Antibacterial activity against Acinetobacter sp. M9013 clinical isolate expressing blaOXA-51 and blaIMP gene by microdilution test; outline: as §1
Acinetobacter sp. [4] = assay: Antibacterial activity against Acinetobacter sp. M5949 clinical isolate expressing blaOXA-23 and blaOXA-GVI gene by microdilution test; outline: as §1
Acinetobacter sp. [5] = assay: Antibacterial activity against Acinetobacter sp. M7489 clinical isolate expressing blaOXA-51 and blaTEM gene by microdilution test; outline: as §1
Acinetobacter sp. [6] = assay: Antibacterial activity against Acinetobacter sp. M9665 clinical isolate expressing blaOXA-51 gene by microdilution test; outline: as §1
Pseudomonas aeruginosa [7] = assay: Antibacterial activity against Pseudomonas aeruginosa M7728 clinical isolate expressing blaIMP gene by microdilution test
Outline: (§2)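 MIC by standard broth microdilution following CLSI recommendations, in Mueller Hinton broth supplemented with Ca²⁺ (20-25 mg/L) and Mg²⁺ (10-12.5 mg/L); ATCC reference strains included in the panel.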

Pseudomonas aeruginosa [8] = assay: Antibacterial activity against Pseudomonas aeruginosa M7723 clinical isolate expressing blaKPC-2 gene by microdilution test; outline: as §2
Pseudomonas aeruginosa [9] = assay: Antibacterial activity against Pseudomonas aeruginosa M11005 clinical isolate expressing blaKPC-2 gene by microdilution test; outline: as §1
Pseudomonas aeruginosa [10] = assay: Antibacterial activity against Pseudomonas aeruginosa M5470 by microdilution test; outline: as §2
Pseudomonas aeruginosa [11] = assay: Antibacterial activity against Pseudomonas aeruginosa PCOS12 by microdilution test; outline: as §2
Enterococcus gallinarum = assay: Antibacterial activity against Enterococcus gallinarum M2723 clinical isolate expressing vanC1 and vanA gene by microdilution test; outline: as §1
Enterococcus faecium [12] = assay: Antibacterial activity against Enterococcus faecium M2481 clinical isolate expressing vanB gene by microdilution test; outline: as §1
Enterococcus faecium [13] = assay: Antibacterial activity against Enterococcus faecium M6261 by microdilution test; outline: as §1
Enterococcus faecium [14] = assay: Antibacterial activity against Enterococcus faecium PZAP95 by microdilution test; outline: as §1
Enterococcus faecalis [15] = assay: Antibacterial activity against Enterococcus faecalis M6383 clinical isolate expressing vanA gene by microdilution test; outline: as §1
Enterococcus faecalis [16] = assay: Antibacterial activity against Enterococcus faecalis M4992 clinical isolate expressing vanA gene by microdilution test; outline: as §1
Enterococcus faecalis [17] = assay: Antibacterial activity against Enterococcus faecalis M4899 clinical isolate expressing vanB gene by microdilution test; outline: as §1
Enterococcus faecalis [18] = assay: Antibacterial activity against Enterococcus faecalis ATCC 29212 by microdilution test; outline: as §1
Staphylococcus hominis = assay: Antibacterial activity against Staphylococcus hominis M2973 clinical isolate expressing mecA gene by microdilution test; outline: as §2
[19] = tested on: Staphylococcus haemolyticus; assay: Antibacterial activity against Staphylococcus haemolyticus M3014 by microdilution test; outline: as §2
[20] = tested on: Staphylococcus haemolyticus; assay: Antibacterial activity against Staphylococcus haemolyticus M2976 clinical isolate expressing mecA gene by microdilution test; outline: as §2
[21] = tested on: Staphylococcus epidermidis; assay: Antibacterial activity against Staphylococcus epidermidis M2931 by microdilution test; outline: as §2
Staphylococcus aureus [22] = assay: Antibacterial activity against Staphylococcus aureus M6784 clinical isolate expressing mecA gene by microdilution test; outline: as §2
Staphylococcus aureus [23] = assay: Antibacterial activity against Staphylococcus aureus M2832 clinical isolate expressing mecA gene by microdilution test; outline: as §2
Staphylococcus aureus [24] = assay: Antibacterial activity against Staphylococcus aureus M6276 clinical isolate expressing ermA and lnuA gene by microdilution test; outline: as §2
Staphylococcus aureus [25] = assay: Antibacterial activity against Staphylococcus aureus ATCC 29213 by microdilution test; outline: as §2
Escherichia coli [26] = assay: Antibacterial activity against Escherichia coli M5306 clinical isolate expressing blaPER-2, blaCTX-M-2 and blaTEM-1 gene by microdilution test; outline: as §1
Escherichia coli [27] = assay: Antibacterial activity against Escherichia coli PLCA1 clinical isolate expressing blaCTX-M-2 and blaTEM-1 gene by microdilution test; outline: as §1
Escherichia coli [28] = assay: Antibacterial activity against Escherichia coli ATCC 25922 by microdilution test; outline: as §1
Klebsiella pneumoniae [29] = assay: Antibacterial activity against Klebsiella pneumoniae M11245 clinical isolate expressing blaKPC-2 and blaPER-2 gene by microdilution test; outline: as §1
Klebsiella pneumoniae [30] = assay: Antibacterial activity against Klebsiella pneumoniae M1803 clinical isolate expressing blaPER-2, blaCTX-M-2, blaTEM-1, blaSHV and blaOXA-9 gene by microdilution test; outline: as §1
Klebsiella pneumoniae [31] = assay: Antibacterial activity against Klebsiella pneumoniae M9375 clinical isolate expressing blaCTX-M-2, blaTEM-1 and blaSHV-1 gene by microdilution test; outline: as §1
Klebsiella pneumoniae [32] = assay: Antibacterial activity against Klebsiella pneumoniae M9310 clinical isolate expressing blaCTX-M-2, blaTEM-1 and blaSHV-1 gene by microdilution test; outline: as §1

`CC[C@H](C)[C@H](N)C(=O)N[C@@H](CC(C)C)C(=O)N[C@@H](CCCNC(=N)N)C(=O)N[C@@H](Cc1c[nH]c2ccccc12)C(=O)N1CCC[C@H]1C(=O)N[C@@H](Cc1c[nH]c2ccccc12)C(=O)N[C@@H](Cc1c[nH]c2ccccc12)C(=O)N1CCC[C@H]1C(=O)N[C@@H](Cc1c[nH]c2ccccc12)C(=O)N[C@@H](CCCNC(=N)N)C(=O)N[C@@H](CCCNC(=N)N)C(=O)N[C@@H](CCCCN)C(N)=O.Cl.Cl.Cl.Cl.Cl` [OMIGANAN PENTAHYDROCHLORIDE] (H-ILRWPWWPWRRK-NH2) was tested, and the MIC90 (Klebsiella pneumoniae [1]) was 128 µg/mL, the MIC90 (Klebsiella pneumoniae [2]) was 64 µg/mL and the MIC90 (Acinetobacter sp. [3]) was 32 µg/mL. It also gave an MIC90 (Acinetobacter sp. [4]) of 32 µg/mL, an MIC90 (Acinetobacter sp. [5]) of 8 µg/mL and an MIC90 (Acinetobacter sp. [6]) of 4 µg/mL. It also gave an MIC90 (Pseudomonas aeruginosa [7]) of 512 µg/mL, an MIC90 (Pseudomonas aeruginosa [8]) of 256 µg/mL and an MIC90 (Pseudomonas aeruginosa [9]) of 512 µg/mL. For the same molecule, the MIC90 (Pseudomonas aeruginosa [10]) was 512 µg/mL, the MIC90 (Pseudomonas aeruginosa [11]) was 512 µg/mL and the MIC90 (Enterococcus gallinarum) was 16 µg/mL. For the same molecule, the MIC90 (Enterococcus faecium [12]) was 16 µg/mL, the MIC90 (Enterococcus faecium [13]) was 16 µg/mL and the MIC90 (Enterococcus faecium [14]) was 16 µg/mL. It also gave an MIC90 (Enterococcus faecalis [15]) of 128 µg/mL, an MIC90 (Enterococcus faecalis [16]) of 128 µg/mL and an MIC90 (Enterococcus faecalis [17]) of 256 µg/mL. The MIC90 (Enterococcus faecalis [18]) was 128 µg/mL, the MIC90 (Staphylococcus hominis) was 4 µg/mL and the MIC90 [19] was 4 µg/mL. For the same molecule, the MIC90 [20] was 4 µg/mL, the MIC90 [21] was 16 µg/mL and the MIC90 (Staphylococcus aureus [22]) was 32 µg/mL. For the same molecule, the MIC90 (Staphylococcus aureus [23]) was 64 µg/mL, the MIC90 (Staphylococcus aureus [24]) was 32 µg/mL and the MIC90 (Staphylococcus aureus [25]) was 32 µg/mL. The MIC90 (Escherichia coli [26]) was 64 µg/mL, the MIC90 (Escherichia coli [27]) was 64 µg/mL and the MIC90 (Escherichia coli [28]) was 64 µg/mL. The MIC90 (Klebsiella pneumoniae [29]) was 32 µg/mL, the MIC90 (Klebsiella pneumoniae [30]) was 1020 µg/mL and the MIC90 (Klebsiella pneumoniae [31]) was 32 µg/mL. The MIC90 (Klebsiella pneumoniae [32]) was 64 µg/mL.

Molecule H-GLLKKWLKKWKEFKRIVGY-NH2 has an MIC90 (Klebsiella pneumoniae [1]) of 32 µg/mL, an MIC90 (Klebsiella pneumoniae [2]) of 32 µg/mL and an MIC90 (Acinetobacter sp. [3]) of 8 µg/mL. For the same molecule, the MIC90 (Acinetobacter sp. [4]) was 16 µg/mL, the MIC90 (Acinetobacter sp. [5]) was 16 µg/mL and the MIC90 (Acinetobacter sp. [6]) was 32 µg/mL. For the same molecule, the MIC90 (Pseudomonas aeruginosa [7]) was 64 µg/mL, the MIC90 (Pseudomonas aeruginosa [8]) was 64 µg/mL and the MIC90 (Pseudomonas aeruginosa [9]) was 64 µg/mL. The MIC90 (Pseudomonas aeruginosa [10]) was 64 µg/mL, the MIC90 (Pseudomonas aeruginosa [11]) was 64 µg/mL and the MIC90 (Enterococcus gallinarum) was 32 µg/mL. It also gave an MIC90 (Enterococcus faecium [12]) of 16 µg/mL, an MIC90 (Enterococcus faecium [13]) of 16 µg/mL and an MIC90 (Enterococcus faecium [14]) of 16 µg/mL. The MIC90 (Enterococcus faecalis [15]) was 128 µg/mL, the MIC90 (Enterococcus faecalis [16]) was 128 µg/mL and the MIC90 (Enterococcus faecalis [17]) was 128 µg/mL. For the same molecule, the MIC90 (Enterococcus faecalis [18]) was 128 µg/mL, the MIC90 (Staphylococcus hominis) was 4 µg/mL and the MIC90 [19] was 8 µg/mL. The MIC90 [20] was 8 µg/mL, the MIC90 [21] was 16 µg/mL and the MIC90 (Staphylococcus aureus [22]) was 32 µg/mL. It also gave an MIC90 (Staphylococcus aureus [23]) of 128 µg/mL, an MIC90 (Staphylococcus aureus [24]) of 128 µg/mL and an MIC90 (Staphylococcus aureus [25]) of 64 µg/mL. The MIC90 (Escherichia coli [26]) was 4 µg/mL, the MIC90 (Escherichia coli [27]) was 64 µg/mL and the MIC90 (Escherichia coli [28]) was 32 µg/mL. The MIC90 (Klebsiella pneumoniae [29]) was 16 µg/mL, the MIC90 (Klebsiella pneumoniae [30]) was 32 µg/mL and the MIC90 (Klebsiella pneumoniae [31]) was 64 µg/mL. The MIC90 (Klebsiella pneumoniae [32]) was 16 µg/mL.
